This is a sample that favours compounds with a hit; in the whole collection about 2.5% have one here.
NALP1 yeast inh = blocks the NALP1 inflammasome reconstituted in yeast; S. cerevisiae NALP1/ASC/caspase-1 growth, X-gal OD620, 72 h; AID 2071; inhibition, % at 10 µM; actives 0.61% (n = 280,000); in the data active = inhibition mostly above about 24%, no sharp cut-off; inactive = mostly below about 32%
Bfl-1 A1 inh = inhibitors of the anti-apoptotic protein A1, read as caspase activation; MEF A1-2A-BIM cells, Caspase-Glo 3/7 luminescence, 3 h; percent of clofoctol response, vehicle zero; caspase activation, % (concentration not given with the values); actives 0.066% (n = 330,000);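 active = over half of replicate activation scores above 10%, or exactly half above 10 with the replicate mean above 10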
MC4R antag cAMP = human MC4R antagonism in cAMP assay | P32245 | MC4R-expressing cells, MTII-stimulated cAMP, LANCE TR-FRET | inhibition, % at 6.5 µM | actives 0.48% (n = 360,000);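 active = inhibition above its plate's cutoff, the mean of tested wells on that plate plus 3 SD, cut at about 29% in these data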;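 note: 0% = Melanotan II alone and 100% = Melanotan II plus saturating MCL0020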
Target sequence (P32245 whole entry, looked up): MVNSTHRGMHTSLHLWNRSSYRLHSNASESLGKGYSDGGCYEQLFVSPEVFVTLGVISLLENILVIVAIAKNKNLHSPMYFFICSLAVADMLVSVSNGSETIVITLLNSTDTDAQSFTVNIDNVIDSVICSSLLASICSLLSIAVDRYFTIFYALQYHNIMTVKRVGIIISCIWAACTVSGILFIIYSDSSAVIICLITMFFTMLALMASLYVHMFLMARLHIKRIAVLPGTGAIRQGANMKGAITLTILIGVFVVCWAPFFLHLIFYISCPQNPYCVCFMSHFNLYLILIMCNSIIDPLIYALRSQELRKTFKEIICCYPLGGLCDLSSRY
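Material – human MC4R-expressing U2OS cells · Repeats – no replicates · Detection – TR-FRET with Eu-cAMP and labeled anti-cAMP, 671 nm · Times – compound 30 min, challenge 1 h, detection 1 h · Compound – single nominal compound dose of 6.5 µM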
TbMetRS inhib = Trypanosoma brucei MetRS inhibition; purified T. brucei MetRS, ATP depletion, Kinase-Glo luminescence; inhibition, % at 11.9 µM; actives 0.4% (n = 360,000);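 active = inhibition above a per-plate cutoff of the control wells' mean inhibition plus 3 SD, cut at about 5.5% in these data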;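 note: 0% = DMSO wells median and 100% = median of wells with control inhibitor compound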
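Dosing: 11.9 µM single point; system: parasite MetRS enzyme; technique: luminescence of leftover ATP; times: 15 min enzyme-compound preincubation, 2 h reaction, 10 min detection, 25 °C; replicates: each compound tested once; read-out basis: percent inhibition relative to median high and low control wells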
NLRP3 yeast inh = inhibitors of NALP3 inflammasome in yeast; Yeast reconstituted NLRP3/ASC/caspase-1, beta-gal luminescence, 24 h; inhibition, % at 10 µM; actives 0.39% (n = 330,000); AID 2825;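 active = inhibition of 50% or more; inactive = inhibition below 50%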;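 note: plate controls were induced DMSO wells for no effect and uninduced yeast grown without galactose for full effect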
MC4R ag barr = activates human MC4R beta-arrestin recruitment; U2OS MC4R beta-arrestin complementation, luminescence; percent of melanotan II response, DMSO zero; actives 0.98% (n = 360,000); AID 540308; activation, % at 8.9 µM; P32245;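 active = activation above a per-plate cutoff, the mean activation of sample wells on that plate plus 3 SD, cut at about 8% in these data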
NALP3 yeast conf = NALP3 inhibition confirmation in yeast | inhibition, % at 10 µM | AID 435006 | actives 81% (n = 1,300) | yeast expressing human NALP3, luminescence | shares compounds with NLRP3 yeast inh; in the data active = inhibition above about 48%
Casp1-ASC yeast = counter-screen for NALP3 inhibitors: yeast caspase-1-ASC. AID 488784. actives 66% (n = 1,000). inhibition, % at 10 µM. yeast expressing Caspase-1-ASC, luminescence counter screen. shares compounds with NLRP3 yeast inh
NALP3 retest = yeast NALP3 inhibition, confirmed on retest; AID 488794; yeast expressing human NALP3, luminescence read-out; actives 53% (n = 1,000); shares compounds with NLRP3 yeast inh; inhibition, % at 10 µM
The depositor's hits bear a star; nt = no result shown. Cut-off read from the data, not from the text of the source, unless noted: active = inhibition above about 50%; inactive = the rest.

SMILES	NALP1 yeast inh	Bfl-1 A1 inh	MC4R antag cAMP	TbMetRS inhib	NLRP3 yeast inh	MC4R ag barr	NALP3 yeast conf	others
C[C@]12CCC3[C@@H](CC[C@H]4C[C@@H](O)CC[C@]34C)C1CCC2=O (some centres undefined)	19	0	-7	-1	59*	1	71*
C[C@]12CCC(=O)C[C@@H]1CC[C@@H]1[C@@H]2CC[C@]2(C)[C@@H](O)CC[C@@H]12	nt	nt	8	0	50*	-1	55*	Casp1-ASC yeast=60*;NALP3 retest=42
O=C1NC(=O)N(Cc2ccco2)C(=O)/C1=C/c1ccc(-c2cccc([N+](=O)[O-])c2)o1	29	0	31*	0	18	-1	nt
C[C@]12C[C@H](O)[C@@H](O)C[C@@H]1CC[C@@H]1[C@@H]2CC[C@]2(C)C(=O)CC[C@@H]12	nt	nt	-4	0	nt	1	nt
C=CCN1C(=O)NC(=O)/C(=C\c2ccc(-c3ccccc3[N+](=O)[O-])o2)C1=O	8	0	13	0	22	0	nt
O=c1c([N+](=O)[O-])cn(O)cc1[N+](=O)[O-]	nt	nt	-4	0	nt	-1	nt
C[C@]12CCC3C(CC[C@@H]4CC(=O)CC[C@]34C)C1CC[C@@H]2O (some centres undefined)	nt	0	-1	0	68*	-2	58*
C[C@@H]1C[C@@H]([C@H](O)CC2CC(=O)NC(=O)C2)C(=O)[C@@H](C)C1	nt	3	8	-1	97*	3	98*	Casp1-ASC yeast=99*;NALP3 retest=98*
O=P(O)(Oc1ccccc1)c1ccccc1	nt	nt	8	0	nt	1	nt
COC(=O)C1=C(c2ccc(OC)c(OC)c2)C[C@@H]2CC[C@H]1N2C(=O)NCC1CC1	nt	0	3	0	6	0	nt
C[C@H]1CC[C@@]2(C)[C@@H](CC[C@@H]3[C@@H]2CC[C@]2(C)[C@@H](O)CC[C@@H]32)C1	nt	0	5	0	44	1	nt
COc1cc(C)cc2oc(=O)c(CC(=O)N3C[C@H]4C[C@@H](C3)c3cccc(=O)n3C4)c(C)c12	1	0	20	0	11	1	nt
C[C@]12C[C@@H](O)[C@H](O)CC1=CCC1C2CC[C@@]2(C)C1CC[C@@H]2O (some centres undefined)	nt	2	7	0	58*	-2	55*
C[C@]12CCC3C(CC[C@H]4C[C@@H](O)CC[C@]34C)C1C[C@@H](O)C2=O (some centres undefined)	nt	1	-1	0	47	0	nt
Cc1cc(C)cc(N2C(=O)NC(=O)/C(=C\c3cccn3-c3ccccc3)C2=O)c1	9	1	16	-1	6	-2	nt
C=C1C2[C@H](OC(C)=O)[C@@H]3CC(=O)[C@]4(C)OC[C@@]3(C)[C@@]4(O)[C@@H](OC(C)=O)[C@H](OC(C)=O)[C@@]2(COC(=O)c2ccccc2)[C@@H](OC(C)=O)C[C@@H]1O (some centres undefined)	-1	0	5	-3	3	-1	nt
C[C@]12CC[C@H](O)C[C@H]1CC[C@@H]1[C@@H]2CC[C@]2(C)C(=O)CC[C@@H]12	nt	nt	-2	0	54*	-1	67*	Casp1-ASC yeast=65*;NALP3 retest=56*
CN1C(=O)/C(=C/c2cccn2-c2ccc3ccccc3c2)C(=O)NC1=S	20	0	16	1	56*	-1	18
COc1ccc(CN2Cc3cnnn3-c3ccccc3C2C)cc1 (centres undefined)	nt	nt	9	1	nt	-1	nt
C[C@]12CCC3C(CC[C@H]4C[C@@H](O)CC[C@]34C)C1CC[C@@]2(O)C(F)(F)F (some centres undefined)	nt	1	1	0	56*	-2	55*
CC(C)(C)[C@]1(O)C[C@@H]2OC(=O)C[C@@]23C(=O)O[C@@H]2OC(=O)[C@@H](O)C213 (some centres undefined)	nt	1	1	0	-5	1	nt
C[C@]12CCC(=O)C[C@@H]1CC[C@@H]1[C@@H]2CC[C@@]2(C)[C@H]1CC[C@]2(C)O	12	nt	nt	nt	nt	nt	nt
COC(=O)C1=C(c2ccc(F)cc2F)C[C@@H]2CC[C@H]1N2C(=O)NC1Cc2ccccc2C1	nt	-1	2	0	-136	-1	22
C[C@]12CCC3C(CC[C@@H]4C[C@H](O)CC[C@]34C)C1CCC2=O (some centres undefined)	nt	1	14	0	73*	1	72*	Casp1-ASC yeast=72*;NALP3 retest=52*
CC12CCC3C(CCC4C/C(=N/O)CCC43C)C1CCC2O (centres undefined)	36	1	0	0	63*	-3	42	Casp1-ASC yeast=63*;NALP3 retest=47
SMILES	NALP1 yeast inh	Bfl-1 A1 inh	MC4R antag cAMP	TbMetRS inhib	NLRP3 yeast inh	MC4R ag barr	NALP3 yeast conf	others
C[C@]12CC[C@@H](O)C[C@H]1CC[C@@H]1[C@@H]2CC[C@]2(C)C(=O)CC[C@@H]12	nt	0	-2	-1	66*	-1	72*	Casp1-ASC yeast=70*;NALP3 retest=60*
CN(C)c1ccc(C(=O)N/N=C/C23CC[C@@H](O)CC2(O)CC[C@@H]2[C@@H]3CCC3(C)C(C4=CC(=O)OC4)CCC23O)cc1 (some centres undefined)	nt	0	-7	0	7	14*	nt
CCCC(=O)NC(Oc1ccc(Cl)cc1Cl)C(Cl)(Cl)Cl (centres undefined)	0	-1	-5	0	14	-1	nt
CC(C)Oc1ccc(CCN)cc1Cl	44*	0	-1	-1	53*	0	57*	Casp1-ASC yeast=35;NALP3 retest=46
COC(=O)C1=C(c2ccc(F)cc2F)C[C@@H]2CC[C@H]1N2C(=O)NC1CCCCC1	nt	2	0	1	8	-1	nt
CC12CCC3C(CCC4CC(=O)OCC43C)C1CCC2O (centres undefined)	nt	nt	10	1	nt	0	nt
C[C@]12CCC3C(CC[C@H]4C[C@@H](O)[C@H](O)C[C@]34C)C1CC[C@@H]2O (some centres undefined)	nt	0	-2	0	55*	-1	60*
C[C@]12CC(=O)CC1CCC1C2CC[C@@]2(C)C1CC[C@@H]2O (some centres undefined)	42*	1	3	0	60*	-2	61*	Casp1-ASC yeast=63*;NALP3 retest=40

Compound activity: PubChem BioAssay, several laboratories
